Columns and labels:
[1] = In vitro release study; format: physicochemical; conditions: in 24 h, distilled water, 37 °C, 50 rpm
Outline: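 Test formulation equivalent to 2 mg drug stirred in USP apparatus II with 200 ml distilled water, […], paddle 50 rpm. At set intervals, 1 ml aliquots were withdrawn, filtered and assayed by HPLC, with fresh medium replaced each time.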

[2] = test system: Caco-2 monolayers; assay: Caco-2 permeability study; format: in vitro ADME
[3] = Pharmacokinetics / bioavailability in dogs; format: in vivo
[4] = test system: H1650 cancer stem cell xenograft tumor; format: in vivo; conditions: 20 mg/kg oral gavage
[5] = test system: H1650 cancer stem cell orthotopic lung tumor; format: in vivo; conditions: 20 mg/kg oral gavage, 30 days treatment
[6] = test system: Bcl-2; assay: Western blot of tumor lysates: Bcl-2; format: in vivo, Nu/nu mice; conditions: densitometry
Outline: (§1)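 Nu/nu mice bearing H1650 cancer-stem-cell tumours got vehicle or test compound by oral gavage, solution or self-emulsified form, 20 mg/kg (solution every other day). Tumour nodules were lysed in RIPA pH 8.0 with protease inhibitor; 50 µg protein (BCA) on 10% SDS-PAGE, nitrocellulose, 5% milk/TBST block, antibodies 1:1000, HRP secondary. Signal normalised to β-actin; three replicates, mean ± SEM, one-way ANOVA with Tukey test.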

[7] = test system: SOX2; assay: Western blot of tumor lysates: SOX2; format: in vivo, Nu/nu mice
Outline: as §1

[8] = test system: Nanog; assay: Western blot of tumor lysates: Nanog; format: in vivo, Nu/nu mice
[9] = test system: NF-КB; assay: Western blot of tumor lysates: NF-КB; format: in vivo, Nu/nu mice
Outline: as §1

[10] = test system: lung tumor tissue; assay: Hematoxylin and eosin staining of lung tumor tissue; format: in vivo, Nu/nu mice
[11] = mouse, in vivo, cited from earlier work
[12] = test system: CSCs; conditions: cited from earlier work
[13] = test system: CSCs; conditions: cited from earlier work; remark: listed apart in the source
[14] = i.v. bolus 0.5 mg/kg, two-compartment model

Molecule: 3, 3-Diindolylmethane-14 [DIM-14]
- drug release [1]: ~ 10%
- average Peff, A–B ([2]; Caco-2, donor pH 6.5, acceptor pH 7.4): approximately 0.26 ± 0.05 × 10^−6 cm/s
- average Peff, B–A ([2]; Caco-2, secretory direction): 0.41 ± 0.09 × 10^−6 cm/s
- Volume of distribution (Vd) ([3]; i.v. bolus 0.5 mg/kg): 0.321 L/kg
- Volume of distribution at steady state (Vdss) ([3]; i.v. bolus 0.5 mg/kg): 0.319 L/kg
- K10 (elimination from central compartment) [3, 14]: 0.003 L/h
- K21 (peripheral to central compartment) [3, 14]: 0.15 L/h
- absolute oral bioavailability ([3]; oral 3.33 mg/kg): < 10%
- decrease in average number of tumor nodules versus control [4]: 29%
- decrease in lung tumor volumes [4]: 29%
- decrease in lung tumor weights versus vehicle control [4]: 30%
- decrease in average number of tumor nodules versus control [5]: 22%
- decrease in lung tumor volumes [5]: 34%
- decrease in lung tumor weights versus vehicle control [5]: 24%
- reduction of β-actin relative Bcl-2 expression versus untreated control tumors [6]: 1.8 fold
- reduction of relative SOX2 expression versus untreated control [7]: 1.9 fold
- decrease of relative Nanog expression versus untreated control [8]: 2.4 fold
- expression of NF-КB [9]: significantly down regulated
- histological examination of lungs and tracheobronchial epithelium ([10]; all groups): no signs of inflammation or edema
- tumor microvessels (H & E histology) ([10]; treated tumors versus untreated mice): only occasional, isolated microvessels

Molecule: COc1ccc(C(c2c[nH]c3ccccc23)c2c[nH]c3ccccc23)cc1 [DIM-5]
- Oral bioavaibility [11]: 39%

Molecule: Oc1ccc(C(c2c[nH]c3ccccc23)c2c[nH]c3ccccc23)cc1 [DIM-8]
- time to reach Cmax (Tmax) ([11]; po): about 60 min
- Oral bioavaibility [11]: 6%

Molecule: Clc1ccc(C(c2c[nH]c3ccccc23)c2c[nH]c3ccccc23)cc1 [DIM-12]
- Oral bioavaibility [11]: 42%

Molecule: CN(C)C(=N)N=C(N)N [Metformin]
- concentrations at which it works against CSCs [12]: 100 to 300 µM

Molecule: CC[C@@H](C(=O)[C@@H](C)[C@@H](O)[C@H](C)[C@@H]1O[C@@H]([C@@H](CC)C(=O)O)CC[C@@H]1C)[C@H]1O[C@]2(C=C[C@@H](O)[C@]3(CC[C@@](C)([C@H]4CC[C@](O)(CC)[C@H](C)O4)O3)O2)[C@H](C)C[C@@H]1C [salinomycin]
- reduction of the proportion of CSCs relative to paclitaxel [13]: more than 100 fold

Molecule: Lucifer Yellow [reference compound]
- mean permeability of paracellular control ([2]; Caco-2): < 0.15 ×10⁻⁶ cm/s

Reference: article PMC5645071 (Journal of controlled release : official journal of the …, 2015)
